Assay outcomes: PubChem, several laboratories
MT stabilize HCS – stabilizes microtubules in HeLa cells | HeLa tubulin immunostaining HCS, 24 h; share of cells brighter than vehicle mean+2SD | % tubulin-high responders, % at 10 µM | 200,000 compounds, 0.83% hits | AID 2205;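 active means plate Z-score above 3 for both tubulin-high and condensed-nucleus cell shares, with cell loss under 80%, at 10 µM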;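 further: anti alpha tubulin signal scored within the nucleus-defined area of each cell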
b-catenin transl – modulators of beta-catenin nuclear translocation; HeLa beta-catenin nuclear translocation, immunofluorescence imaging; nuclear translocation activity, % at 5 µM; 190,000 compounds, 0.3% hits; AID 1665;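 active means nuclear translocation activity above 50% at 5 µM, with a well cell count of 50 or more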;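 further: per-cell ratio of nuclear to cytoplasmic median beta-catenin stain intensity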
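Test system: human HeLa cells, native beta-catenin. Compound dosing: 5 µM primary single dose, 0.1% DMSO, 0.02–20 µM confirmation series. Incubation: compound exposure 24 h at 37°C. Detection: beta-catenin immunostaining with DAPI counterstain, 20x imaging, 6 fields/well. Read-out basis: Nuclear/cytoplasmic beta-catenin signal ratio, % activation.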
CHOP inhibitor – blocks CHOP induction under ER stress. CHO-K1 CHOP-promoter luciferase, tunicamycin-induced, 15-18 h. inhibition, % at 10 µM. 220,000 compounds, 3.8% hits;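 active means compounds that reduced the stress-induced luciferase reporter signal by more than about 70% of percent inhibition, limit read from the data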
Dynein transport – blocks dynein driven cargo transport along microtubules; 3617.4 mouse cells, GR-EGFP nuclear translocation imaging; test concentration mostly 20 µM; stimulated with dexamethasone, 1 µM; hits give low values; z-score, hits read low; 220,000 compounds, 0.47% hits; AID 1381;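 active means plate z-score of nuclear minus cytoplasmic receptor signal below a set negative limit, without overly bright fluorescence or cell loss, cut at about -3.5 in these data, passing the limit was not always enough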;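 further: z-score of nuclear minus cytoplasmic ring GR-EGFP intensity difference per well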
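Buffer or medium: tet-free, stripped-serum medium; reagent: dexamethasone at 1.0 µM final, 30 min; incubation: 48 h induction, 1 h compound, 30 min dex at 37 °C; measured by: formaldehyde fixation, Hoechst nuclear stain, 10x automated fluorescence imaging; read-out: nuclear-to-cytoplasmic GR-EGFP distribution per well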
Lmaj promast – inhibitors of Leishmania major promastigote growth. Leishmania major promastigotes, resazurin fluorescence viability. inhibition, % at 10 µM. 200,000 compounds, 9% hits; in the data active means inhibition above about 50%;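 further: promastigotes grown with compound for 44 hours at 28 °C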
Autophagy mod – alters autophagy in cells; MEF GFP-LC3 puncta imaging; test concentration mostly 10 µM; calls only at 10 µM (by protocol); 190,000 compounds, 0.98% hits; AID 463193;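 active means percentage of spot-positive cells more than 3 SD above its plate mean, without a fluorescence outlier flag or 80% toxicity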
Lmaj promast 1uM – inhibitors of Leishmania major promastigote growth, repeat at 1 uM. shares compounds with Lmaj promast. L. major promastigote growth, resazurin fluorescence, 48 h. inhibition, % at 1 µM. 1,100 compounds, 13% hits. AID 1258;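 active means inhibition above about 50% in both repeat tests, limit read from the data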
Numbers stand for hits; – = inactive; ? = inconclusive; · = no result given; + = active, no number. The list is not random: actives were taken first. Their share in the collection is about 12%.

SMILES | MT stabilize HCS | b-catenin transl | CHOP inhibitor | Dynein transport | Lmaj promast | Autophagy mod | Lmaj promast 1uM
COc1ccc(/C=C2\CN(Cc3ccccc3)C/C(=C\c3ccc(OC)cc3OC)C2=O)c(OC)c1 | – | – | – | – | 71 | – | –
Brc1ccc(CNCc2cccs2)cc1 | – | – | – | – | – | – | ·
Cc1nc([N+](=O)[O-])nn1C12CC3CC(CC(Cl)(C3)C1)C2 | – | – | – | – | 88 | – | 53
CCn1c(=O)c(C(=O)NCc2ccc(OC)c(OC)c2)c(O)c2ccccc21 | – | – | – | – | 84 | – | –
COc1ccccc1NC(=S)NCCSc1ccc(Cl)cc1 | – | – | – | – | – | – | ·
NCC12CC3CC(C1)CC(c1ccc(Cl)cc1)(C3)C2 | – | – | – | – | 100 | – | 94
COC(=O)c1ccc(N=CC2=C(O)CC(c3ccccc3)CC2=O)cc1 (stereo unspecified) | · | – | – | – | · | · | ·
O=C(NCC1CCCO1)C(=O)c1c[nH]c2ccccc12 (stereo unspecified) | – | – | – | – | – | – | ·
CCn1cc(C(=O)N[C@H](C)c2ccccc2)c(=O)c2cc(F)c(N3CCN(C)CC3)cc21 | – | – | – | – | 85 | – | –
CC(=O)Oc1cc2c(cc1Cl)C1(CC(c3ccccc3Cl)O2)CC(C)(C)NC(=S)N1 (stereo unspecified) | – | – | – | – | 97.8 | – | –
CCCCNCCCOc1cccc(Cl)c1 | – | – | – | – | 93.7 | – | –
CCCCCCc1cc2cc(C(=O)OCC)c(=O)oc2cc1O | · | – | – | – | · | · | ·
O=C1C(=O)c2c(C(=O)c3ccccc3)coc2-c2ccccc21 | – | · | – | – | 100 | – | 61
O=C(NCC(c1ccco1)N1CCN(c2ccc(F)cc2)CC1)OCc1ccccc1 (stereo unspecified) | – | – | – | – | – | – | ·
COC(=O)C(Oc1ccc2c(-c3ccc(OC)cc3)cc(=O)oc2c1)c1ccccc1 (stereo unspecified) | – | – | – | – | – | – | ·
CCCCCOc1ccc(Br)cc1/C(C)=N/NC1=NCCN1 | – | – | · | – | 100 | + | –
Cc1ccc(C)c(S(=O)(=O)NC(CCC(N)=O)C(=O)O)c1 (stereo unspecified) | – | – | · | – | – | – | ·
O=S(=O)(c1ccc(S(=O)(=O)N2CCCN(Cc3ccccc3)C2)cc1)N1CCCCCC1 | – | – | – | – | 75.7 | – | –
Cc1ccccc1NS(=O)(=O)c1cc(C(=O)NCc2ccco2)ccc1C | – | – | – | – | 59.4 | – | –
CC1CC(C)(C)NC(=S)N1CCC(=O)N1CCN(c2ccccc2)CC1 (stereo unspecified) | – | – | – | – | – | – | ·
CCOC(=O)c1cc(-c2ccc(N)cc2)sc1N | – | · | – | – | 60.0 | – | –
O=C(NCCCc1nc2ccccc2[nH]1)c1ccc(F)cc1 | – | – | – | – | – | – | ·
COc1cc(NC(C)CCCN)c2ncccc2c1Oc1ccccc1 (stereo unspecified) | – | – | – | – | 101 | – | 101
CC1CC(C)CN(Cc2nc(N)nc(Nc3ccccc3)n2)C1 (stereo unspecified) | – | – | – | – | – | – | ·
CC(C)Nc1ccc(C(CC(N)=O)NC(=O)Cc2cccc3ccccc23)cc1[N+](=O)[O-] (stereo unspecified) | · | – | – | – | · | · | ·
SMILES | MT stabilize HCS | b-catenin transl | CHOP inhibitor | Dynein transport | Lmaj promast | Autophagy mod | Lmaj promast 1uM
CCN(CC)C(=O)n1cnc(-c2ccccc2)c1-c1ccccc1 | – | – | – | – | 69.0 | – | –
Cc1nn(-c2ccccc2)c(N)c1C(O)(C(F)(F)F)C(F)(F)F | – | – | – | – | 98 | – | –
CCOC(=O)c1sc(N)nc1-c1ccccc1 | – | – | – | – | – | – | ·
COC(=O)c1cn(NC(=O)C2CCC(C)CC2)c(=O)c2ccccc12 (stereo unspecified) | – | · | – | – | – | – | ·
COc1ccc(/C(C)=N/OCC(=O)N2CC3(C)CC2CC(C)(C)C3)cc1 (stereo unspecified) | – | – | – | – | 62.9 | – | –
c1ccc(Cn2nc(-c3ccccc3)nc2-c2ccccc2)cc1 | – | · | – | – | 94 | – | –
Cc1ccc(NC(=O)CSCC(=O)NCCc2ccccn2)c(C)c1 | – | – | – | – | – | – | ·
CC(C)C1N=C(c2ccc3c(c2)OCO3)CC(c2ccccc2O)N1 (stereo unspecified) | – | – | – | – | 99 | – | –
O=C(CN1CCN(C/C=C/c2ccccc2)CC1)NC(=O)NC1CCCCC1 | – | – | – | – | – | – | ·
CC(C(=O)OCC(=O)Nc1cccc(S(=O)(=O)N2CCOCC2)c1)N1C(=O)c2ccccc2C1=O (stereo unspecified) | – | – | – | – | – | – | ·
Cc1ccccc1N(C(=O)c1cccs1)c1nc2ccccc2s1 | – | – | – | – | 99 | – | ?
C/C(=N\OCC(=O)NCC(F)(F)F)c1cc2ccccc2o1 | – | · | – | – | 56 | – | –
CCOc1ccccc1NC(=O)C(=O)N/N=C/c1cc(Br)ccc1O | – | – | – | – | 100 | – | –
COc1ccc(C(CCN2CCCC(C)C2)c2c(OC)cc(OC)c3c2OC(=O)CC3c2cc(OC)c(OC)c(OC)c2)cc1 (stereo unspecified) | · | – | – | – | · | · | ·
CCc1ccc(NC(=O)CSc2nnc(SCC(=O)Nc3ccc(CC)cc3)n2N)cc1 | – | – | – | – | – | – | ·
CS(=O)(=O)N1CCN(C(=O)Cc2ccccc2Cl)CC1 | – | – | – | – | – | – | ·
Cc1ccc(-c2cc[n+](Cc3ccccc3)cc2)cc1 | – | – | – | – | 91.7 | – | –
O=C(Nc1nc2ccccc2s1)c1cccc(S(=O)(=O)N2CCc3ccccc32)c1 | · | – | – | – | · | · | ·
CCN(CC)CC(=O)Nc1ccc2c(c1)N(C(=O)CN(CC)CC)c1ccccc1CC2 | – | – | – | – | 99 | – | –
O=C(CC1CCCCC1)N1CCC(c2nc(-c3ccc(S(=O)(=O)N4CCCC4)cc3)no2)CC1 | – | – | 95 | – | 66 | – | –
CCOc1ccc(-n2c(SCC(N)=O)nc3c([nH]c4ccccc43)c2=O)cc1 | – | · | – | – | 68.2 | – | –
CCn1c(=O)c(=O)[nH]c2cc(C(=O)NC3CCCC3)ccc21 | – | – | – | – | – | – | ·
COc1cc(CN2CCNC(=O)C2CC(=O)N(C)Cc2ncc[nH]2)cc(OC)c1 (stereo unspecified) | – | – | – | – | – | – | ·
CCN1CCN(CC(O)COCc2ccccc2)CC1 (stereo unspecified) | – | – | – | – | – | – | ·
CCCNC(=O)c1ccc2c(c1)C1C3CCC(C3)C1C(c1ccccc1)N2 (stereo unspecified) | – | – | – | – | 81 | – | –
Cc1ccc(NC(=O)COC(=O)CCc2ccc(S(=O)(=O)N3CCOCC3)cc2)cc1F | – | – | – | – | – | – | ·
CCOC(=O)c1[nH]c(C)c(C(=O)NCc2cccnc2)c1C | – | · | – | – | – | – | ·
CC1=C(C(=O)Nc2ccc(Br)cc2)C(c2ccco2)NC(=O)N1 (stereo unspecified) | – | · | – | – | – | – | ·
Cc1ccc(NC(=O)CC2COc3ccccc3O2)cc1 (stereo unspecified) | – | – | – | – | – | – | ·
